Laboratory results as given in ChEMBL document CHEMBL4665666, “Discovery and characterization of trypanocidal cysteine protease inhibitors from the 'malaria box'” (Eur J Med Chem, 2019).

Tests used:
[1] = test system: Schistosoma mansoni; test: Inhibition of recombinant Schistosoma mansoni SmCB1 expressed in Pichia pastoris at 5 uM using Z-FR-AMC as substrate preincubated for 10 mins followed by substrate addition and measured at 23 sec interval for 30 mins by fluorimetric analysis relative to control
How it was run: (§1)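 SmCB1 (recombinant, 8 nM) in 0.1 M sodium acetate pH 5.5 with 0.01% Triton X-100 and 4 mM β-mercaptoethanol. Compound at 5 µM, either not pre-incubated or pre-incubated 10 min with enzyme. Z-FR-AMC 20 µM, fluorescence 340/440 nm every 23 s for 30 min. Inhibition is versus DMSO, with E-64 control; each condition in duplicate.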

[2] = test system: Schistosoma mansoni; test: Inhibition of recombinant Schistosoma mansoni SmCB1 expressed in Pichia pastoris at 5 uM using Z-FR-AMC as substrate and measured at 23 sec interval for 30 mins without preincubation by fluorimetric analysis relative to control; how it was run: as §1
[3] = molecular target: Rhodesain (Trypanosoma brucei rhodesiense) (UniProt Q95PM0); test: Inhibition of recombinant Trypanosoma brucei rhodesain expressed in Pichia pastoris at 100 uM using Z-FR-AMC as substrate and measured at 12 sec interval for 5 mins without preincubation by fluorimetric analysis relative to control
Rhodesain (Trypanosoma brucei rhodesiense), sequence (Q95PM0 1-450): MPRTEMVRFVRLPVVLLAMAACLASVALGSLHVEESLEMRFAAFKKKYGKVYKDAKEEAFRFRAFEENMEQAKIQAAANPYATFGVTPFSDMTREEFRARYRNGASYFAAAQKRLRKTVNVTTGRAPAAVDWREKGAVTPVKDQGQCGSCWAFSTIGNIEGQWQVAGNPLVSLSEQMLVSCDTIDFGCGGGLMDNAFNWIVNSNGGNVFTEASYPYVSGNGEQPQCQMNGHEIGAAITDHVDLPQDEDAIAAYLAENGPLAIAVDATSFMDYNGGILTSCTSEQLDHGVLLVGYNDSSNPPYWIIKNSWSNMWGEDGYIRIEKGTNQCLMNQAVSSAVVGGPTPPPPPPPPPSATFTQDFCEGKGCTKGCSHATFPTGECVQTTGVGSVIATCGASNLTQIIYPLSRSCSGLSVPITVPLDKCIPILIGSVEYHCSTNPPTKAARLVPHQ
How it was run: (§2)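 Run with no pre-incubation or with 10 min enzyme-compound pre-incubation. Fluorescence read at 340/440 nm. Concentration was set by solubility under assay conditions. Inhibition is against DMSO, with E-64 as positive control; triplicate.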

[4] = molecular target: Cruzipain (Trypanosoma cruzi) (UniProt P25779); test: Inhibition of recombinant Trypanosoma cruzi cruzain at 10 uM using Z-FR-AMC as substrate preincubated for 10 mins followed by substrate addition and measured at 12 sec interval for 5 mins by fluorimetric analysis relative to control; details: time 15.0 min
Cruzipain (Trypanosoma cruzi), sequence (P25779 123-467 limits assumed): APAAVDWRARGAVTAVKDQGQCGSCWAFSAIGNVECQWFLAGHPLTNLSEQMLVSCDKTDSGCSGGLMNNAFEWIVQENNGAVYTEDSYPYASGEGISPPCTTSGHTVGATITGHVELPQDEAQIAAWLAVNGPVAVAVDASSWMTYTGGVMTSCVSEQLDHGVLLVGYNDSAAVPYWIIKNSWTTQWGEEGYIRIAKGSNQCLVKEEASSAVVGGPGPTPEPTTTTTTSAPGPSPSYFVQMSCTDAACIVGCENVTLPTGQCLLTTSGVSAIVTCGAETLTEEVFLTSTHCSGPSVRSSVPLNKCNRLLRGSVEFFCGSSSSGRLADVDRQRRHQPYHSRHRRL
How it was run: (§3)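 Recombinant rhodesain or cruzain (1 nM) in 0.1 M sodium acetate pH 5.5, 0.01% Triton X-100, 1 mM β-mercaptoethanol. Compound at a single concentration, either without or after 10 min enzyme pre-incubation. Z-FR-AMC 2.5 µM, read at 340/440 nm every 12 s for 5 min. Inhibition is relative to DMSO, with E-64 as positive control. Done in duplicate (primary screen) or triplicate.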

[5] = molecular target: Rhodesain (Trypanosoma brucei rhodesiense) (UniProt Q95PM0); test: Inhibition of recombinant Trypanosoma brucei rhodesain expressed in Pichia pastoris at 5 uM using Z-FR-AMC as substrate preincubated for 10 mins followed by substrate addition and measured at 12 sec interval for 5 mins by fluorimetric analysis relative to control; details: time 15.0 min
How it was run: as §3, with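 “pre-incubation.” for “pre-incubation. Z-FR-AMC 2.5 µM, read at 340/440 nm every 12 s for 5 min.”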

[6] = test system: Trypanosoma brucei brucei; test: Trypanocidal activity against Trypanosoma brucei brucei Squib 427 assessed as reduction in parasite viability; format: functional, organism-based
[7] = molecular target: Cruzipain (Trypanosoma cruzi) (UniProt P25779); test: Inhibition of recombinant Trypanosoma cruzi cruzain at 5 uM using Z-FR-AMC as substrate and measured at 12 sec interval for 5 mins without preincubation by fluorimetric analysis relative to control
How it was run: as §3, with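 “pre-incubation.” for “pre-incubation. Z-FR-AMC 2.5 µM, read at 340/440 nm every 12 s for 5 min.”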

[8] = molecular target: Cruzipain (Trypanosoma cruzi) (UniProt P25779); test: Inhibition of recombinant Trypanosoma cruzi cruzain at 10 uM using Z-FR-AMC as substrate and measured at 12 sec interval for 5 mins without preincubation by fluorimetric analysis relative to control; how it was run: as §3
[9] = molecular target: Rhodesain (Trypanosoma brucei rhodesiense) (UniProt Q95PM0); test: Inhibition of recombinant Trypanosoma brucei rhodesain expressed in Pichia pastoris at 10 uM using Z-FR-AMC as substrate and measured at 12 sec interval for 5 mins without preincubation by fluorimetric analysis relative to control; how it was run: as §3
[10] = molecular target: Cruzipain (Trypanosoma cruzi) (UniProt P25779); test: Inhibition of recombinant Trypanosoma cruzi cruzain at 100 uM using Z-FR-AMC as substrate and measured at 12 sec interval for 5 mins without preincubation by fluorimetric analysis relative to control; how it was run: as §3
[11] = molecular target: Cruzipain (Trypanosoma cruzi) (UniProt P25779); test: Inhibition of recombinant Trypanosoma cruzi cruzain at 100 uM using Z-FR-AMC as substrate preincubated for 10 mins followed by substrate addition and measured at 12 sec interval for 5 mins by fluorimetric analysis relative to control; details: time 15.0 min; how it was run: as §3
[12] = molecular target: Rhodesain (Trypanosoma brucei rhodesiense) (UniProt Q95PM0); test: Inhibition of recombinant Trypanosoma brucei rhodesain expressed in Pichia pastoris at 10 uM using Z-FR-AMC as substrate preincubated for 10 mins followed by substrate addition and measured at 12 sec interval for 5 mins by fluorimetric analysis relative to control; details: time 15.0 min; how it was run: as §3
[13] = molecular target: Rhodesain (Trypanosoma brucei rhodesiense) (UniProt Q95PM0); test: Inhibition of recombinant Trypanosoma brucei rhodesain expressed in Pichia pastoris at 100 uM using Z-FR-AMC as substrate preincubated for 10 mins followed by substrate addition and measured at 12 sec interval for 5 mins by fluorimetric analysis relative to control; details: time 15.0 min; how it was run: as §2
[14] = molecular target: Cruzipain (Trypanosoma cruzi) (UniProt P25779); test: Inhibition of recombinant Trypanosoma cruzi cruzain at 5 uM using Z-FR-AMC as substrate preincubated for 10 mins followed by substrate addition and measured at 12 sec interval for 5 mins by fluorimetric analysis relative to control; details: time 15.0 min
How it was run: as §3, with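 “pre-incubation.” for “pre-incubation. Z-FR-AMC 2.5 µM, read at 340/440 nm every 12 s for 5 min.”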

[15] = molecular target: Rhodesain (Trypanosoma brucei rhodesiense) (UniProt Q95PM0); test: Inhibition of recombinant Trypanosoma brucei rhodesain expressed in Pichia pastoris at 5 uM using Z-FR-AMC as substrate and measured at 12 sec interval for 5 mins without preincubation by fluorimetric analysis relative to control
How it was run: as §3, with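 “pre-incubation.” for “pre-incubation. Z-FR-AMC 2.5 µM, read at 340/440 nm every 12 s for 5 min.”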

[16] = test system: Trypanosoma brucei rhodesiense; test: Trypanocidal activity against Trypanosoma brucei rhodesiense STI B900 assessed as reduction in parasite viability; format: functional, organism-based
[17] = molecular target: Rhodesain (Trypanosoma brucei rhodesiense) (UniProt Q95PM0); test: Inhibition of recombinant Trypanosoma brucei rhodesain expressed in Pichia pastoris at 20 uM using Z-FR-AMC as substrate and measured at 12 sec interval for 5 mins without preincubation by fluorimetric analysis relative to control; how it was run: as §2
[18] = molecular target: Cruzipain (Trypanosoma cruzi) (UniProt P25779); test: Inhibition of recombinant Trypanosoma cruzi cruzain at 20 uM using Z-FR-AMC as substrate and measured at 12 sec interval for 5 mins without preincubation by fluorimetric analysis relative to control; how it was run: as §3
[19] = molecular target: Cruzipain (Trypanosoma cruzi) (UniProt P25779); test: Inhibition of recombinant Trypanosoma cruzi cruzain at 20 uM using Z-FR-AMC as substrate preincubated for 10 mins followed by substrate addition and measured at 12 sec interval for 5 mins by fluorimetric analysis relative to control; details: time 15.0 min; how it was run: as §3
[20] = molecular target: Rhodesain (Trypanosoma brucei rhodesiense) (UniProt Q95PM0); test: Inhibition of recombinant Trypanosoma brucei rhodesain expressed in Pichia pastoris at 20 uM using Z-FR-AMC as substrate preincubated for 10 mins followed by substrate addition and measured at 12 sec interval for 5 mins by fluorimetric analysis relative to control; details: time 15.0 min; how it was run: as §2
[21] = test system: Trypanosoma cruzi; test: Trypanocidal activity against Trypanosoma cruzi Tulahuen C4 assessed as reduction in parasite viability; format: functional, organism-based
[22] = molecular target: Cruzipain (Trypanosoma cruzi) (UniProt P25779); test: Inhibition of recombinant Trypanosoma cruzi cruzain at 100 uM preincubated for 10 mins in presence of 0.01% Triton X-100 relative to control
How it was run: (§4)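 To test detergent sensitivity, cruzain was pre-incubated 10 min at room temperature with compound with no Triton X-100, 0.01% or 0.1% Triton X-100. Cleavage of Z-FR-AMC was then followed at pH 5.5 in acetate buffer. Percent inhibition was compared across detergent levels.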

[23] = molecular target: Cruzipain (Trypanosoma cruzi) (UniProt P25779); test: Inhibition of recombinant Trypanosoma cruzi cruzain at 100 uM preincubated with enzyme for 5 mins followed by substrate addition in absence of BSA relative to control
How it was run: (§5)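 For BSA sensitivity, compound was held 5 min with BSA (2 mg/mL in 0.001% Triton X-100), then 5 min with 1 nM cruzain, before substrate was added and activity monitored. Parallel runs omitted BSA under otherwise identical conditions.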

[24] = molecular target: Cruzipain (Trypanosoma cruzi) (UniProt P25779); test: Inhibition of recombinant Trypanosoma cruzi cruzain at 100 uM preincubated for 10 mins in presence of 0.1% Triton X-100 relative to control; how it was run: as §4
[25] = molecular target: Cruzipain (Trypanosoma cruzi) (UniProt P25779); test: Inhibition of recombinant Trypanosoma cruzi cruzain at 100 uM preincubated with BSA for 5 mins followed by incubation with enzyme for 5 mins followed by substrate addition relative to control; details: time 10.0 min; how it was run: as §5
[26] = molecular target: Cruzipain (Trypanosoma cruzi) (UniProt P25779); test: Inhibition of recombinant Trypanosoma cruzi cruzain at 100 uM preincubated for 10 mins in absence of Triton X-100 relative to control; how it was run: as §4

Row | SMILES | inhibition [1] [%] | inhibition [2] [%] | inhibition [3] [%] | inhibition [4] [%] | inhibition [5] [%] | IC50 [6] [µM] | inhibition [7] [%] | inhibition [8] [%] | inhibition [9] [%] | inhibition [10] [%] | inhibition [11] [%] | inhibition [12] [%] | inhibition [13] [%] | inhibition [14] [%] | inhibition [15] [%] | IC50 [16] [µM] | further results
1 | Cc1ccc(CSCc2ccc(C(=O)NC3CC3)o2)cc1 | 50 | 4.7 |  |  |  |  |  |  |  |  |  |  |  |  |  |  | 
2 | Cc1cc(Nc2ccc(C)c(Cl)c2)n2nc(C(F)(F)F)nc2n1 |  |  | 16 | 4 | 57.8 | 32 | 23.9 | 2 | 5 | 25 | 16 | 1 | 15 | 47.2 | 27.7 |  | 
3 | FC(F)(F)c1cccc(CNC2CCN(CCc3ccccc3)CC2)c1 |  |  | 12 | 6 | 70.8 |  | 23.1 | 0 | 1 | 7 | 22 | 8 | 14 | 65.1 | 20.3 |  | 
4 | Cc1nc2ccccc2c(O)c1CC=C(Cl)Cl |  |  |  | 11 | 77.1 | 32 | 61.5 | 4 | 5 |  |  | 2 |  | 99.1 | 43.4 | 32 | inhibition [17]: 4%; inhibition [18]: 3%; inhibition [19]: 7%; inhibition [20]: 3%
5 | CC1(c2ccccc2)Nc2ccccc2-c2nc3ccccc3n21 (centres undefined) | 5.2 | 49.7 |  |  |  |  |  |  |  |  |  |  |  |  |  |  | 
6 | CC(=O)c1ccc(NC(=O)CSc2nc(-c3ccccc3Cl)ns2)cc1 |  |  |  | 23 | 67.5 | 32 | 55.2 | 10 | 10 |  |  | 43 |  | 76.6 | 39.9 | 32 | IC50 [21]: 32 µM
7 | CCOc1cc(Cl)c(C(C)NC(=O)c2cccc(OC)c2)cc1OCC (centres undefined) | 9.5 | 36.3 |  |  |  |  |  |  |  |  |  |  |  |  |  |  | 
8 | COCCNCC(O)Cn1c2ccc(Cl)cc2c2cc(Cl)ccc21 (centres undefined) |  |  | 38 | 28 | 62.4 | 0.7 | 18.4 | 14 | 14 | 50 | 67 | 3 | 48 | 42.1 | 33.6 | 0.4 | inhibition [22]: 25.5%; inhibition [23]: 87.9%; inhibition [24]: 47.3%; inhibition [25]: 61.3%; inhibition [26]: 100%
9 | COc1ccc2sc(N(Cc3cccnc3)C(=O)c3ccc(C#N)cc3)nc2c1 |  |  |  | 7 | 76.9 | 32 | 53 | 9 | 10 |  |  | 21 |  | 72.3 | 50.7 |  | 
